Assays:
[1] = Drug metabolism in B6C3F1 mouse liver microsomes after 30 mins by LC-ESI-MS analysis; format: ADME
Method in brief: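 2'-OH-TCC at 0.2, 0.5, 1, 2, 3, 5, 10 and 50 µM incubated with liver microsomes (alamethicin, MgCl2, saccharolactone, UDPGA; 37 °C), sampled at 5, 10, 15 and 30 min. Samples ≥5 µM diluted 1:9 in ACN; LC-ESI-MS. KM and vmax fitted from rate vs concentration; intrinsic clearance derived from these; mean and SD of three.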

[2] = Drug metabolism in cynomolgus monkey liver microsomes assessed as N'-glucuronide-triclocarban formation incubated for 5 mins prior to UDPGA addition measured after 30 mins by LC-UV-ESI-MS/MS analysis; format: ADME, Macaca fascicularis; conditions: 0.5 h
Method in brief: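 TCC was incubated at 10 µM (2% DMSO) in 100 mM phosphate pH 7.4 with alamethicin-treated microsomes or Supersomes, 10 mM MgCl2 and 10 mM saccharolactone. After 5 min pre-incubation at 37 °C, UDPGA was added to start the reaction. Protein was raised up to 2 mg/mL. Samples were quenched in ACN with 1 µM DCC internal standard, centrifuged, and N-glucuronides detected by LC-ESI-MS/MS in SRM mode.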

[3] = target: T1, UDP-glucuronosyltransferase 1A7 (Homo sapiens, UniProt Q9HAW7); test: Drug metabolism assessed as human UGT1A7-mediated N-glucuronide-triclocarban formation expressed in baculovirus infected insect sf9 cells incubated for 5 mins prior to UDPGA addition measured after 5 to 30 mins by LC-UV analysis; format: ADME
T1 sequence (Q9HAW7 whole entry): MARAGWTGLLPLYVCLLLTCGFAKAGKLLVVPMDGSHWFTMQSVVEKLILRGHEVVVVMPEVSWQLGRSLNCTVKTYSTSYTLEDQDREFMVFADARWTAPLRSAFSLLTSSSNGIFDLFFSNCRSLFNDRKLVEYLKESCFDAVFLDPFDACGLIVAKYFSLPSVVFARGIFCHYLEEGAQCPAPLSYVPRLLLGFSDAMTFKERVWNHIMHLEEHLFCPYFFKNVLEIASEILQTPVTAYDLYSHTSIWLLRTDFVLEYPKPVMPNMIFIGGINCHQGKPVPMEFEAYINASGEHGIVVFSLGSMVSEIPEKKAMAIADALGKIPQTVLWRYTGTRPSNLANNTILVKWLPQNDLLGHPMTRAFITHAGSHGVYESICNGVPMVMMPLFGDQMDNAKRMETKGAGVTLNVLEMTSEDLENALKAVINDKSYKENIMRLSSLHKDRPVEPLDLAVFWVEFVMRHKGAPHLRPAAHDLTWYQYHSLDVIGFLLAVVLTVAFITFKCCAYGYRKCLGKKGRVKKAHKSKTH
Method in brief: (§1)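 Microsomes or UGT Supersomes (5 µg protein) were held 15 min on ice with alamethicin in 100 mM potassium phosphate pH 7.4. TCC was added at 10 µM (2% DMSO) with 10 mM MgCl2 and 10 mM saccharolactone, pre-warmed 5 min at 37 °C, then started with UDPGA. Samples at 5, 10, 15 and 30 min were quenched in ACN. Product was read by LC-UV at 265 nm; rate came from regression over time, three incubations.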

[4] = Drug excretion in Sprague-Dawley rat urine assessed as N'-glucuronide-triclocarban formation at 1 mg/kg, po by LC-MS analysis; format: ADME, organism-based; set-up: dose 1 mg/kg, route oral; conditions: in vivo
[5] = Drug excretion in Sprague-Dawley rat urine assessed as 2'-O-glucuronide-triclocarban formation at 1 mg/kg, po by LC-MS analysis; format: ADME, organism-based; set-up: dose 1 mg/kg, route oral; conditions: in vivo
[6] = target: T2, UDP-glucuronosyltransferase 1A1 (Homo sapiens, UniProt P22309); test: Drug metabolism assessed as human UGT1A1-mediated N'-glucuronide-triclocarban formation expressed in baculovirus infected insect sf9 cells incubated for 5 mins prior to UDPGA addition measured after 5 to 30 mins by LC-UV analysis; format: ADME; method in brief: as §1
T2 sequence (P22309 whole entry): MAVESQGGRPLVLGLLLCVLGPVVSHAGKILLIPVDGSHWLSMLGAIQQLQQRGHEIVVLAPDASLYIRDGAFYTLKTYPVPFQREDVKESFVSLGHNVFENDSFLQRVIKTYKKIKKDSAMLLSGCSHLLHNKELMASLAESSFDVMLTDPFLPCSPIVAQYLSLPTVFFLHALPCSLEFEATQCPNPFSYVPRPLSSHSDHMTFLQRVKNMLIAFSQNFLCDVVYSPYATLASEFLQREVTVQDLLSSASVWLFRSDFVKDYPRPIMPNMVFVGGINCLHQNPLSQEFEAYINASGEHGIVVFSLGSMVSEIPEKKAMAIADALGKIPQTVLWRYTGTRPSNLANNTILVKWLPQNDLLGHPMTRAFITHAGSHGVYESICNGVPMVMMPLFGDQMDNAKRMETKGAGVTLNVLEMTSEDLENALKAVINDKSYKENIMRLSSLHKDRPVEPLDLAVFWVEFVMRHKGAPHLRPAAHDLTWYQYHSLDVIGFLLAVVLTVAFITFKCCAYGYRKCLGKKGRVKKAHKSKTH

[7] = system: Liver microsome; test: Drug metabolism in human liver microsomes assessed as N'-glucuronide-triclocarban formation incubated for 5 mins prior to UDPGA addition measured after 5 to 30 mins by LC-UV analysis; format: ADME
Method in brief: (§2)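 Pooled human kidney or liver microsomes (liver: 25 mixed-gender donors), 5 µg protein, in 200 µL 100 mM potassium phosphate pH 7.4. Alamethicin pre-treated on ice 15 min. Final 10 µM TCC (2% DMSO), with 10 mM MgCl2 and 10 mM saccharolactone, preincubated 5 min at 37 °C. Started with UDPGA (20 mM stock). Sampled at 5, 10, 15 and 30 min into ACN containing 1 µM DCC internal standard.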

[8] = Drug metabolism in human kidney microsomes assessed as N-glucuronide-triclocarban formation incubated for 5 mins prior to UDPGA addition measured after 30 mins by LC-UV-ESI-MS/MS analysis; format: ADME; conditions: 0.5 h; method in brief: as §2
[9] = system: Liver microsome; test: Drug metabolism in human liver microsomes assessed as N'-glucuronide-triclocarban formation incubated for 5 mins prior to UDPGA addition measured after 30 mins by LC-UV-ESI-MS/MS analysis; format: ADME; conditions: 0.5 h; method in brief: as §2

Row | Km at 0.5 h ([1]; B6C3F1, mouse, liver microsomes) [µM] | Vmax ([1]; mouse, microsomes, 0.5 h) [nmol/min/mg] | SMILES | Drug metabolism [2] | Drug metabolism [3] | Drug excretion [4] | Drug excretion [5] | Drug metabolism [6] | Drug metabolism [7] | Drug metabolism [8] | Drug metabolism [9]
1 | 2.46 | 1.45 | O=C(Nc1ccc(Cl)c(Cl)c1)Nc1ccc(Cl)cc1O |  |  |  |  |  |  |  | 
2 |  |  | O=C(Nc1ccc(Cl)cc1)Nc1ccc(Cl)c(Cl)c1 [TRICLOCARBAN] | metabolite_detected | metabolite_not_detected | metabolite_not_detected | metabolite_detected | metabolite_not_detected | metabolite_not_detected | metabolite_detected | metabolite_detected
